Converted amounts (≈) assume the structure as drawn.
Legend:
E6SM [1] = assay: Tested for the minimum inhibitory concentration required to reduce herpes simplex virus type 2 (HSV-2) strain G induced cytopathogenicity by 50%; assay type: functional; conditions: Homo sapiens
In short: (§1)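 Inhibition of virus-induced cytopathogenicity in human embryonic skin-muscle (E6SM) fibroblasts seeded in 96-well trays. Viruses were HSV-1 (KOS, F, McIntyre), TK- HSV-1 B2006, TK-/TK+ HSV-1 clinical isolate VMW-1837 and HSV-2 (G, 196, Lyons). […] MCC is the lowest concentration giving microscopically detectable alteration of normal cell morphology; highest concentration tested was 400 µg/mL.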

E6SM [2] = assay: Tested for the minimum inhibitory concentration required to reduce herpes simplex virus type 1 (HSV-1) strain KOS induced cytopathogenicity by 50%; assay type: functional; conditions: Homo sapiens; in short: as §1
E6SM [3] = assay: Tested for the minimum inhibitory concentration required to reduce vesicular stomatitis virus(VSV) induced cytopathogenicity by 50%; assay type: functional; conditions: Homo sapiens
E6SM [4] = assay: Tested for the minimum inhibitory concentration required to reduce herpes simplex virus type 1 (TK/ TK+HSV-1) strain VMW-1837 induced cytopathogenicity by 50%; assay type: functional; conditions: Homo sapiens; in short: as §1
E6SM [5] = assay: Tested for the minimum cytotoxic concentration required to cause a microscopically detectable alteration of normal cell morphology in human embryonic skin muscle (E6SM) fibroblast cell cultures; assay type: functional
In short: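 Cytotoxicity in human embryonic skin-muscle (E6SM) fibroblasts seeded in 96-well trays, scored microscopically as altered normal cell morphology. Tested up to 400 µg/mL.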

E6SM [6] = assay: Tested for the minimum inhibitory concentration required to reduce thymidine kinase deficient herpes simplex virus type 1 (TK-HSV-1) strain B2006 induced cytopathogenicity by 50%; assay type: functional; conditions: Homo sapiens; in short: as §1
HEL [7] = assay: Tested for the cytotoxic concentration, required to reduce cell growth by 50% in human embryonic lung (HEL) cells; assay type: functional
In short: (§2)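 Virus plaque formation assay in human embryonic lung (HEL) cells seeded in 96-well trays. Targets were TK+ VZV (Oka, YS), TK- VZV (07/1, YS/R) and CMV (AD169, Davis). Value is the concentration that reduces plaque number by 50%. Cytotoxicity in HEL cells was taken as the concentration that reduces cell growth by 50%.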

HEL [8] = assay: Tested for the inhibitory concentration required to reduce TK+ Varicella-Zoster virus (TK+VZV) strain OKA plaque formation by 50%; assay type: functional, cell-based; conditions: Homo sapiens; in short: as §2
HEL [9] = assay: Tested for the inhibitory concentration required to reduce TK+ Varicella-Zoster virus (TK+VZV) strain YS plaque formation by 50%; assay type: functional, cell-based; conditions: Homo sapiens; in short: as §2
HEL [10] = assay: Tested for the inhibitory concentration required to reduce cytomegalovirus (CMV) strain Davis plaque formation by 50%; assay type: functional, cell-based; conditions: Homo sapiens; in short: as §2
HEL [11] = assay: Tested for the inhibitory concentration required to reduce thymidine kinase deficient Varicella-Zoster virus (TK-VZV) strain 07/1 plaque formation by 50%; assay type: functional, cell-based; conditions: Homo sapiens; in short: as §2
HEL [12] = assay: Tested for the inhibitory concentration required to reduce thymidine kinase deficient Varicella-Zoster virus (TK-VZV) strain YS/R plaque formation by 50%; assay type: functional, cell-based; conditions: Homo sapiens; in short: as §2
E6SM [13] = assay: Tested for the minimum inhibitory concentration required to reduce vaccinia virus(VV) induced cytopathogenicity by 50%; assay type: functional; conditions: Homo sapiens
HEL [14] = assay: Tested for the inhibitory concentration required to reduce cytomegalovirus (CMV) strain AD-169 plaque formation by 50%; assay type: functional, cell-based; conditions: Homo sapiens; in short: as §2
E6SM [15] = assay: Tested for the minimum inhibitory concentration required to reduce herpes simplex virus type 2 (HSV-2) strain G induced cytopathogenicity by 50%.; assay type: functional; conditions: Homo sapiens; in short: as §1
E6SM [16] = assay: Tested for the minimum inhibitory concentration required to reduce herpes simplex virus type 2 (HSV-2) strain Lyons induced cytopathogenicity by 50%.; assay type: functional; conditions: Homo sapiens; in short: as §1
E6SM [17] = assay: Tested for the minimum inhibitory concentration required to reduce herpes simplex virus type 1 (HSV-1) strain F induced cytopathogenicity by 50%.; assay type: functional; conditions: Homo sapiens; in short: as §1
E6SM [18] = assay: Tested for the minimum inhibitory concentration required to reduce herpes simplex virus type 1 (HSV-1) strain KOS induced cytopathogenicity by 50%.; assay type: functional; conditions: Homo sapiens; in short: as §1
E6SM [19] = assay: Tested for the minimum inhibitory concentration required to reduce herpes simplex virus type 1 (HSV-1) strain McIntyre induced cytopathogenicity by 50%.; assay type: functional; conditions: Homo sapiens; in short: as §1
E6SM [20] = assay: Tested for the minimum inhibitory concentration required to reduce vaccinia virus(VV) induced cytopathogenicity by 50%.; assay type: functional; conditions: Homo sapiens
E6SM [21] = assay: Tested for the minimum inhibitory concentration required to reduce herpes simplex virus type 1 (TK- / TK+ HSV-1) strain VMW-1837 induced cytopathogenicity by 50%.; assay type: functional; conditions: Homo sapiens; in short: as §1
E6SM [22] = assay: Tested for the minimum cytotoxic concentration required to cause a microscopically detectable alteration of normal cell morphology in human embryonic skin muscle (E6SM) fibroblast cell cultures.; assay type: functional; in short: as §1
E6SM [23] = assay: Tested for the minimum inhibitory concentration required to reduce thymidine kinase deficient herpes simplex virus type 1 (TK- HSV-1) strain B2006 induced cytopathogenicity by 50%.; assay type: functional; conditions: Homo sapiens; in short: as §1
HEL [24] = assay: Tested for the cytotoxic concentration, required to reduce cell growth by 50% in human embryonic lung (HEL) cells.; assay type: functional; in short: as §2
HEL [25] = assay: Tested for the inhibitory concentration required to reduce TK+ Varicella-Zoster virus (TK+ VZV) strain OKA plaque formation by 50%.; assay type: functional, cell-based; conditions: Homo sapiens
HEL [26] = assay: Tested for the inhibitory concentration required to reduce TK+ Varicella-Zoster virus (TK+ VZV) strain YS plaque formation by 50%; assay type: functional, cell-based; conditions: Homo sapiens
HEL [27] = assay: Tested for the inhibitory concentration required to reduce cytomegalovirus (CMV) strain AD-169 plaque formation by 50%.; assay type: functional, cell-based; conditions: Homo sapiens; in short: as §2
HEL [28] = assay: Tested for the inhibitory concentration required to reduce cytomegalovirus (CMV) strain Davis plaque formation by 50%.; assay type: functional, cell-based; conditions: Homo sapiens; in short: as §2
HEL [29] = assay: Tested for the inhibitory concentration required to reduce thymidine kinase deficient Varicella-Zoster virus (TK- VZV) strain 07/1 plaque formation by 50%.; assay type: functional, cell-based; conditions: Homo sapiens
HEL [30] = assay: Tested for the inhibitory concentration required to reduce thymidine kinase deficient Varicella-Zoster virus (TK- VZV) strain YS/R plaque formation by 50%.; assay type: functional, cell-based; conditions: Homo sapiens
Mus musculus = species on record: Mus musculus; assay: Inhibition constant assumed to reflect the affinity for the transport site in mouse erythrocytes; assay type: functional
In short: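 Thymidine influx competition in erythrocytes from male B6D2F1 mice, 10% hematocrit in buffered saline, room temperature. [methyl-3H]thymidine at 0.1, 0.2, 0.5 and 1 mM, alone or with inhibitor at 0.053–1.05 mM. Influx stopped after 3 s with NBMPR. Pellets extracted in 5% perchloric acid and counted by scintillation. Zero-time trapping subtracted. Duplicate samples. Ki from Dixon plot.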

E6SM [31] = assay: (§3) Tested for the minimum inhibitory concentration required to reduce herpes simplex virus type 2 (HSV-2) strain 196 induced cytopathogenicity by 50%.; assay type: functional; conditions: Homo sapiens
E6SM [32] = assay: as §3; assay type: functional; conditions: Homo sapiens; in short: as §1; remark: listed apart in the source
HEL [33] = assay: Tested for the 50% inhibitory concentration required to reduce TK+ Varicella-Zoster virus (TK+ VZV) strain YS plaque formation by 50%; assay type: functional, cell-based; conditions: Homo sapiens; in short: as §2

| Structure (SMILES) | MIC (E6SM [3]) | MIC (E6SM [15]) | MIC (E6SM [16]) | MIC (E6SM [17]) | MIC (E6SM [18]) | MIC (E6SM [19]) | MIC (E6SM [20]) | MIC (E6SM [21]) | MCC (E6SM [22]) | MIC (E6SM [23]) | CC50 (HEL [24]) | IC50 (HEL [25]) | IC50 (HEL [27]) | IC50 (HEL [28]) | IC50 (HEL [29]) | IC50 (HEL [30]) | also measured |
| --- | --- | --- | --- | --- | --- | --- | --- | --- | --- | --- | --- | --- | --- | --- | --- | --- | --- |
| Nc1ncc2ncn(C3COC(CO)C(O)C3)c2n1 (stereo unspecified) | > 200 µg/mL |  |  |  |  |  |  |  |  |  |  |  |  |  |  |  | MIC (E6SM [1]): 20 µg/mL (≈ 75.4 µM); MIC (E6SM [2]): 20 µg/mL (≈ 75.4 µM); MIC (E6SM [4]): 70 µg/mL (≈ 264 µM); MCC (E6SM [5]): > 400 µg/mL; MIC (E6SM [6]): 150 µg/mL (≈ 565 µM); CC50 (HEL [7]): 140 µg/mL (≈ 528 µM); IC50 (HEL [8]): 60 µg/mL (≈ 226 µM); IC50 (HEL [9]): 80 µg/mL (≈ 302 µM); IC50 (HEL [10]): > 50 µg/mL; IC50 (HEL [11]): 90 µg/mL (≈ 339 µM); IC50 (HEL [12]): 100 µg/mL (≈ 377 µM); MIC (E6SM [13]): > 200 µg/mL; IC50 (HEL [14]): > 50 µg/mL |
| O=c1[nH]c(=O)n([C@H]2C[C@H](O)[C@@H](CO)O2)cc1/C=C/Br [BRIVUDINE] | > 200 µg/mL | > 200 µg/mL | 70 µg/mL (≈ 210 µM) | 0.004 µg/mL (≈ 0.012 µM) | 0.004 µg/mL (≈ 0.012 µM) | 0.2 µg/mL (≈ 0.6 µM) | 2 µg/mL (≈ 6 µM) | 70 µg/mL (≈ 210 µM) | > 400 µg/mL | 40 µg/mL (≈ 120 µM) | > 50 µg/mL | 0.0007 µg/mL (≈ 0.0021 µM) | > 100 µg/mL | > 100 µg/mL | 8 µg/mL (≈ 24 µM) | 30 µg/mL (≈ 90.1 µM) | IC50 (HEL [26]): 0.0015 µg/mL (≈ 0.0045 µM); Ki (Mus musculus): 23 µM; MIC (E6SM [31]): 300 µg/mL (≈ 901 µM) |
| O=c1[nH]c(=O)n([C@H]2C[C@H](O)[C@@H](CO)O2)cc1I [IDOXURIDINE] | > 400 µg/mL | 0.2 µg/mL (≈ 0.565 µM) | 0.2 µg/mL (≈ 0.565 µM) | 0.2 µg/mL (≈ 0.565 µM) | 0.2 µg/mL (≈ 0.565 µM) | 1 µg/mL (≈ 2.82 µM) | 0.7 µg/mL (≈ 1.98 µM) | 10 µg/mL (≈ 28.2 µM) | > 400 µg/mL | 40 µg/mL (≈ 113 µM) | > 50 µg/mL | 0.17 µg/mL (≈ 0.48 µM) | 20 µg/mL (≈ 56.5 µM) | > 50 µg/mL | 4 µg/mL (≈ 11.3 µM) | 4 µg/mL (≈ 11.3 µM) | MIC (E6SM [32]): 0.2 µg/mL (≈ 0.565 µM); IC50 (HEL [33]): 0.4 µg/mL (≈ 1.13 µM) |

— ChEMBL document CHEMBL1128256, “Synthesis, biological evaluation, and structure analysis of a series of new 1,5-anhydrohexitol nucleosides” (J Med Chem, 1995)
